Data from ChEMBL document CHEMBL1139026, “Lipolanthionine peptides act as inhibitors of TLR2-mediated IL-8 secretion. Synthesis and structure-activity relationships” (J Med Chem, 2006).
The source made the active and inactive calls. The rule behind the calls is not given here. Residues, ends and D or L forms follow the SMILES beside them. *: point of attachment. X5 = CCCCCCCCCCCCCCCCCCCC(=O)N[C@@H](C*)C(=O)NCCCCCCCCCCCCCCCC; X2 = CCCCCCCCCCCCCCCCCC(=O)N[C@@H](C*)C(=O)NCCCCCCCCCCCCCCCC; X6 = CCCCCCCCCCCCCC(=O)N[C@@H](C*)C(=O)NCCCCCCCCCCCC; X3 = CCCCCCCCCCCCCC(=O)N[C@@H](C*)C(=O)NCCCCCCCCCC; X4 = CCCCCCCCCCCCCC(=O)N[C@@H](C*)C(=O)NCCCCCCCC; X7 = CCCCCCCCCCCCCC(=O)N[C@@H](C*)C(=O)NCCCCCC; Arachidoyl = CCCCCCCCCCCCCCCCCCCC(=O)*; Stearoyl = CCCCCCCCCCCCCCCCCC(=O)*; Myristoyl = CCCCCCCCCCCCCC(=O)*

Assays:
Type in all cases: functional, cell-based
Toll-like receptor 2 [1] = biological target: T1, Toll-like receptor 2 (Homo sapiens, UniProt O60603); experiment: Inhibition of TLR2 agonist Pam3Cys-Ser-(Lys)4-OH-mediated IL8 secretion in THP1 cells at 25 uM; details: THP-1
How it was run: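 THP-1 cells, 4 × 10⁴ per well, were preincubated for 10 min at 37 °C with peptide at a single 25 µM concentration (from 10 mM DMSO stock), with or without Pam3Cys-SK4-OH (50 nM), then incubated 5 h at 37 °C. IL-8 was measured by ELISA in cell-free supernatants and expressed relative to agonist plus equal-solvent control. Triplicates, SD.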

THP-1 = experiment: Cytotoxicity against THP1 cells by MTT assay
How it was run: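 THP-1 cells (RPMI 1640 with 10% FCS, 37 °C, 5% CO2) were exposed to lipolanthionine peptides plus Pam3Cys-SK4-OH (50 nM) for 5 h. After part of the supernatant was removed for ELISA, MTT (1 mg/mL) was added for 4 h. Formazan was dissolved in 10% SDS in 10 mM HCl. A570 was read relative to untreated control cells.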

Toll-like receptor 2 [2] = biological target: T1, Toll-like receptor 2; experiment: Inhibition of TLR2-mediated IL-8 secretion in THP-1 cells
How it was run: (§1)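 THP-1 cells, 4 × 10⁴ per well in RPMI 1640/10% FCS, were preincubated with peptides (0.78–25 µM, from 10 mM DMSO stocks) for 10 min at 37 °C. Pam3Cys-SK4-OH (50 nM) was then added for 5 h at 37 °C. IL-8 in cell-free supernatants was measured by matched-pair ELISA against DMSO-matched agonist controls. Triplicates, SD shown.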

Toll-like receptor 2 [3] = biological target: T1, Toll-like receptor 2; experiment: Inhibition of TLR2 agonist Pam3Cys-Ser-(Lys)4-OH-mediated IL8 secretion in THP1 cells; set-up: scale not given: the % may be the effect or the level left; details: for Activity: THP-1; how it was run: as §1

T1 sequence (O60603 whole entry): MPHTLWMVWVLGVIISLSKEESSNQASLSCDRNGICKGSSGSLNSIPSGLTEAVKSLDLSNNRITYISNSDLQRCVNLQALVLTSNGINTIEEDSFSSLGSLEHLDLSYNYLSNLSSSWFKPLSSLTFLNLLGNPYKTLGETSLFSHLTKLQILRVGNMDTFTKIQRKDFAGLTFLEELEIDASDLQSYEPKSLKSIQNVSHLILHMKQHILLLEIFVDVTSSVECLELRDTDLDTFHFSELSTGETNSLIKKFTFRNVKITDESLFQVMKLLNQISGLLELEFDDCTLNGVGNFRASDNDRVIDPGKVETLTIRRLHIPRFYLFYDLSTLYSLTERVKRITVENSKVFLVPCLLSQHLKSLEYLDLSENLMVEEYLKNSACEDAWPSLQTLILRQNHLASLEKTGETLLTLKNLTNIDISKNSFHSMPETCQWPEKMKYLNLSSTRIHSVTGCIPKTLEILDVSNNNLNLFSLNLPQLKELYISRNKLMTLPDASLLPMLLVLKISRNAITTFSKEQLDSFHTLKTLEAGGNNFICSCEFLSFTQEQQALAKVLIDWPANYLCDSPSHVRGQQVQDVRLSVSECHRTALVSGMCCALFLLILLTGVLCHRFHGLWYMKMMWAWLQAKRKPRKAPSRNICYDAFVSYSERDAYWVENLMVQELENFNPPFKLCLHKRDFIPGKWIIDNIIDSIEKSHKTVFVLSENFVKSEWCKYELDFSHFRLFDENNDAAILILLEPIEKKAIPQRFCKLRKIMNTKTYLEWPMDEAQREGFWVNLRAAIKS

SMILES	Activity (Toll-like receptor 2 [1])	Activity (Toll-like receptor 2 [2])	Activity (Toll-like receptor 2 [3])	IC50 (Toll-like receptor 2 [3])	Activity (THP-1)
CCCCCCCCCCCCCCCCNC(=O)[C@H](CSC[C@H](NC(=O)CCCCCCCCCCC)C(=O)N[C@@H](CO)C(=O)N[C@@H](CCCCN)C(=O)N[C@@H](CCCCN)C(=O)N[C@@H](CCCCN)C(=O)N[C@@H](CCCCN)C(N)=O)NC(=O)CCCCCCCCCCC	Active	Active	–	–	inactive
CCCCCCCCCCCCCC(=O)N[C@@H](CSC[C@@H](NC(=O)CCCCCCCCCCCCC)C(=O)N[C@@H](CO)C(=O)N[C@@H](CCCCN)C(=O)N[C@@H](CCCCN)C(=O)N[C@@H](CCCCN)C(=O)N[C@@H](CCCCN)C(N)=O)C(=O)O	–	Active	inactive	–	inactive
CCCCCCCCCCCCCC(=O)N[C@@H](CSC[C@H](NC(=O)CCCCCCCCCCCCC)C(=O)N[C@@H](CO)C(=O)N[C@@H](CCCCN)C(=O)N[C@@H](CCCCN)C(=O)N[C@@H](CCCCN)C(=O)N[C@@H](CCCCN)C(N)=O)C(=O)NCCCCCCCCCCCC (Myristoyl-C(X6)SKKKK-NH2)	–	Active	–	–	inactive
CCCCCCCCCCCCCCCC(=O)O [PALMITIC ACID]	–	–	68%	5 µM	–
CCCCCCCCCCCCCCCCNC(=O)[C@H](CSC[C@H](NC(=O)CCCCC)C(=O)N[C@@H](CO)C(=O)N[C@@H](CCCCN)C(=O)N[C@@H](CCCCN)C(=O)N[C@@H](CCCCN)C(=O)N[C@@H](CCCCN)C(N)=O)NC(=O)CCCCC	–	Active	–	–	inactive
CCCCCCCCCCCCCCCCNC(=O)[C@H](CSC[C@H](NC(=O)CCCCCCCCC)C(=O)N[C@@H](CO)C(=O)N[C@@H](CCCCN)C(=O)N[C@@H](CCCCN)C(=O)N[C@@H](CCCCN)C(=O)N[C@@H](CCCCN)C(N)=O)NC(=O)CCCCCCCCC	–	Active	–	–	inactive
CCCCCCCCCCCCCCCCCCNC(=O)[C@H](CSC[C@H](NC(=O)CCCCCCCCCCCCC)C(=O)N[C@@H](CO)C(=O)N[C@@H](CCCCN)C(=O)N[C@@H](CCCCN)C(=O)N[C@@H](CCCCN)C(=O)N[C@@H](CCCCN)C(N)=O)NC(=O)CCCCCCCCCCCCC	–	Active	–	–	inactive
CCCCCCCCCCCCCC(=O)N[C@H](CSC[C@@H](NC(=O)CCCCCCCCCCCCC)C(=O)N[C@@H](CO)C(=O)N[C@@H](CCCCN)C(=O)N[C@@H](CCCCN)C(=O)N[C@@H](CCCCN)C(=O)N[C@@H](CCCCN)C(N)=O)C(=O)O	–	Active	inactive	–	inactive
CCCCCCCCCCCCCCCCNC(=O)[C@H](C[S+]([O-])C[C@H](NC(=O)CCCCCCCCCCCCCCC)C(=O)N[C@@H](CO)C(=O)N[C@@H](CCCCN)C(=O)N[C@@H](CCCCN)C(=O)N[C@@H](CCCCN)C(=O)N[C@@H](CCCCN)C(N)=O)NC(=O)CCCCCCCCCCCCCCC (some centres undefined)	–	Active	–	–	inactive
CCCCCCCCCCCCCCCCNC(=O)[C@H](CSC[C@H](NC(=O)CCCCCCCCCCCCC)C(=O)N[C@@H](CO)C(=O)N[C@@H](CCCCN)C(=O)N[C@@H](CCCCN)C(=O)N[C@@H](CCCCN)C(=O)N[C@@H](CCCCN)C(N)=O)NC(=O)CCCCCCCCCCCCC	Active	Active	–	–	inactive
CCCCCCCCCCCCCCNC(=O)[C@H](CSC[C@H](NC(=O)CCCCCCCCCCCCC)C(=O)N[C@@H](CO)C(=O)N[C@@H](CCCCN)C(=O)N[C@@H](CCCCN)C(=O)N[C@@H](CCCCN)C(=O)N[C@@H](CCCCN)C(N)=O)NC(=O)CCCCCCCCCCCCC	–	Active	–	–	inactive
CCCCCCCCCCCCCC(=O)N[C@@H](CSC[C@H](NC(=O)CCCCCCCCCCCCC)C(=O)N[C@@H](CO)C(=O)N[C@@H](CCCCN)C(=O)N[C@@H](CCCCN)C(=O)N[C@@H](CCCCN)C(=O)N[C@@H](CCCCN)C(N)=O)C(=O)NCCCCCCCC (Myristoyl-C(X4)SKKKK-NH2)	–	Active	–	–	inactive
CCCCCCCCCCCCCC(=O)N[C@@H](CSC[C@H](NC(=O)CCCCCCCCCCCCC)C(=O)N[C@@H](CO)C(=O)N[C@@H](CCCCN)C(=O)N[C@@H](CCCCN)C(=O)N[C@@H](CCCCN)C(=O)N[C@@H](CCCCN)C(N)=O)C(=O)NCCCCCCCCCC (Myristoyl-C(X3)SKKKK-NH2)	–	Active	–	–	inactive
CCCCCCCCCCCCCCCCNC(=O)[C@H](CSC[C@H](NC(=O)CCCCCCC)C(=O)N[C@@H](CO)C(=O)N[C@@H](CCCCN)C(=O)N[C@@H](CCCCN)C(=O)N[C@@H](CCCCN)C(=O)N[C@@H](CCCCN)C(N)=O)NC(=O)CCCCCCC	–	Active	–	–	inactive
CCCCCCCCCCCCCC(=O)N[C@@H](CSC[C@H](NC(=O)CCCCCCCCCCCCC)C(=O)N[C@@H](CO)C(=O)N[C@@H](CCCCN)C(=O)N[C@@H](CCCCN)C(=O)N[C@@H](CCCCN)C(=O)N[C@@H](CCCCN)C(N)=O)C(=O)NCCCCCC (Myristoyl-C(X7)SKKKK-NH2)	–	–	–	–	inactive
CCCCCCCCCCCCCCCCNC(=O)[C@H](CSC[C@@H](NC(=O)CCCCCCCCCCCCC)C(=O)N[C@@H](CO)C(=O)N[C@@H](CCCCN)C(=O)N[C@@H](CCCCN)C(=O)N[C@@H](CCCCN)C(=O)N[C@@H](CCCCN)C(N)=O)NC(=O)CCCCCCCCCCCCC	–	Active	–	–	inactive

Second part, led by results:

Activity (Toll-like receptor 2 [1])	Activity (Toll-like receptor 2 [2])	Activity (Toll-like receptor 2 [3])	IC50 (Toll-like receptor 2 [3])	SMILES	Activity (THP-1)
–	Active	–	–	CCCCCCCCCCCCCCCCNC(=O)[C@H](CS(=O)(=O)C[C@H](NC(=O)CCCCCCCCCCCCCCC)C(=O)N[C@@H](CO)C(=O)N[C@@H](CCCCN)C(=O)N[C@@H](CCCCN)C(=O)N[C@@H](CCCCN)C(=O)N[C@@H](CCCCN)C(N)=O)NC(=O)CCCCCCCCCCCCCCC	inactive
–	Active	inactive	–	CCCCCCCCCCCCCC(=O)N[C@@H](CSC[C@@H](NC(=O)CCCCCCCCCCCCC)C(=O)O)C(=O)N[C@@H](CO)C(=O)N[C@@H](CCCCN)C(=O)N[C@@H](CCCCN)C(=O)N[C@@H](CCCCN)C(=O)N[C@@H](CCCCN)C(N)=O	inactive
–	Active	–	–	CCCCCCCCCCCCCCCCNC(=O)[C@@H](CSC[C@@H](NC(=O)CCCCCCCCCCCCC)C(=O)N[C@@H](CO)C(=O)N[C@@H](CCCCN)C(=O)N[C@@H](CCCCN)C(=O)N[C@@H](CCCCN)C(=O)N[C@@H](CCCCN)C(N)=O)NC(=O)CCCCCCCCCCCCC	inactive
Active	Active	–	–	CCCCCCCCCCCCCCCCNC(=O)[C@H](CSC[C@H](NC(=O)CCCCCCCCCCCCCCC)C(=O)N[C@@H](CO)C(=O)N[C@@H](CCCCN)C(=O)N[C@@H](CCCCN)C(=O)N[C@@H](CCCCN)C(=O)N[C@@H](CCCCN)C(N)=O)NC(=O)CCCCCCCCCCCCCCC	inactive
–	Active	–	–	CCCCCCCCCCCCCCCCCCCC(=O)N[C@@H](CSC[C@H](NC(=O)CCCCCCCCCCCCCCCCCCC)C(=O)N[C@@H](CO)C(=O)N[C@@H](CCCCN)C(=O)N[C@@H](CCCCN)C(=O)N[C@@H](CCCCN)C(=O)N[C@@H](CCCCN)C(N)=O)C(=O)NCCCCCCCCCCCCCCCC (Arachidoyl-C(X5)SKKKK-NH2)	inactive
–	Active	–	–	CCCCCCCCCCCCCCCCCC(=O)N[C@@H](CSC[C@H](NC(=O)CCCCCCCCCCCCCCCCC)C(=O)N[C@@H](CO)C(=O)N[C@@H](CCCCN)C(=O)N[C@@H](CCCCN)C(=O)N[C@@H](CCCCN)C(=O)N[C@@H](CCCCN)C(N)=O)C(=O)NCCCCCCCCCCCCCCCC (Stearoyl-C(X2)SKKKK-NH2)	inactive
–	Active	–	–	CCCCCCCCCCCCCCCCNC(=O)[C@@H](CSC[C@H](NC(=O)CCCCCCCCCCCCC)C(=O)N[C@@H](CO)C(=O)N[C@@H](CCCCN)C(=O)N[C@@H](CCCCN)C(=O)N[C@@H](CCCCN)C(=O)N[C@@H](CCCCN)C(N)=O)NC(=O)CCCCCCCCCCCCC	inactive
–	Active	inactive	–	CCCCCCCCCCCCCC(=O)N[C@@H](CSC[C@H](NC(=O)CCCCCCCCCCCCC)C(=O)N[C@@H](CO)C(=O)N[C@@H](CCCCN)C(=O)N[C@@H](CCCCN)C(=O)N[C@@H](CCCCN)C(=O)N[C@@H](CCCCN)C(N)=O)C(=O)O	inactive
